Experimental findings from ChEMBL document CHEMBL1155754, “Samioside, a new phenylethanoid glycoside with free-radical scavenging and antimicrobial activities from Phlomis samia” (J Nat Prod, 2001) are described below.

pIC50: −log10 of the molar value. Values after ≈ are worked out from the molar mass of the structure shown.

Format in all cases: functional
Experiment [1] concerns Klebsiella pneumoniae. In words: Antimicrobial activity against Klebsiella pneumoniae ATCC 13883 by agar dilution method. An outline of the steps:
(§1)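 Agar dilution against the listed ATCC bacterial strains. MIC taken as the lowest concentration preventing visible growth.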

The test system of experiment [2] is Pseudomonas aeruginosa. In words: Antimicrobial activity against Pseudomonas aeruginosa ATCC 27853 by agar dilution method. An outline of the steps:
as §1

Experiment [3] deals with Staphylococcus aureus. Kind of experiment: Antimicrobial activity against Staphylococcus aureus ATCC 25923 by disk diffusion method. An outline of the steps: (§2)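 Bauer-Kirby disk diffusion against the listed ATCC bacterial and Candida strains. Growth inhibition read as zone of inhibition diameter (mm). Three repeat experiments, reported as averages.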
Experiment [4] has as its system Staphylococcus epidermidis. In words: Antimicrobial activity against Staphylococcus epidermidis ATCC 12228 by disk diffusion method. An outline of the steps:
as §2

Experiment [5] concerns Enterobacter cloacae. In words: Antimicrobial activity against Enterobacter cloacae ATCC 13047 by disk diffusion method. The essentials: as §2
Experiment [6] concerns Escherichia coli. Kind of experiment: Antimicrobial activity against Escherichia coli ATCC 25922 by disk diffusion method. The essentials:
as §2

Experiment [7] relates to Klebsiella pneumoniae. In words: Antimicrobial activity against Klebsiella pneumoniae ATCC 13883 by disk diffusion method. The essentials: as §2
Experiment [8] has as its system Pseudomonas aeruginosa. In words: Antimicrobial activity against Pseudomonas aeruginosa ATCC 27853 by disk diffusion method. An outline of the steps: as §2
Experiment [9] concerns Staphylococcus aureus. In words: Antimicrobial activity against Staphylococcus aureus ATCC 25923 by agar dilution method. The essentials: as §1
For experiment [10], the system named is Staphylococcus epidermidis. In words: Antimicrobial activity against Staphylococcus epidermidis ATCC 12228 by agar dilution method. An outline of the steps: as §1
The subject of experiment [11] is Enterobacter cloacae. In words: Antimicrobial activity against Enterobacter cloacae ATCC 13047 by agar dilution method. The essentials:
as §1

Experiment [12] relates to Escherichia coli. Kind of experiment: Antimicrobial activity against Escherichia coli ATCC 25922 by agar dilution method. An outline of the steps:
as §1

The test system of experiment [13] is Radical scavenging activity. In words: Antioxidant activity assessed as DPPH free radical scavenging activity after 30 mins. The arrangement: concentration or dose not given beside the values. The essentials: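 Sample mixed with DPPH in ethanol and left 30 min at 37 °C. Optical density read at 515 nm. Ethanol replaced DPPH for the blank and DMSO replaced sample for the control. IC50 (amount scavenging 50% of DPPH) came from regression of average percent DPPH reduction against concentration, over three separate tests.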

The test system of experiment [14] is Candida albicans. Kind of experiment: Antimicrobial activity against Candida albicans ATCC 10231 by disk diffusion method. The essentials:
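Bauer-Kirby disk diffusion against Candida albicans ATCC 10231; experiments repeated three times, results expressed as average values (zone of inhibition).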

Experiment [15] has as its system Nakaseomyces glabratus. Kind of experiment: Antimicrobial activity against Candida glabrata ATCC 28838 by disk diffusion method. The essentials: as §2
Experiment [16] concerns Candida tropicalis. In words: Antimicrobial activity against Candida tropicalis ATCC 13801 by disk diffusion method. The essentials:
as §2

Consider `CCN[C@@H]1C[C@H](N)[C@@H](O[C@H]2OC(CN)=CC[C@H]2N)[C@H](O)[C@H]1O[C@H]1OC[C@](C)(O)[C@H](NC)[C@H]1O` [NETILMICIN], for which the MIC was 8 µg/mL (≈ 16.8 µM) in experiment [1]; 8.8 µg/mL (≈ 18.5 µM) in [2]; 4 µg/mL (≈ 8.41 µM) in experiment [9]; 4 µg/mL (≈ 8.41 µM) in [10]; 8 µg/mL (≈ 16.8 µM) in experiment [11]; 10 µg/mL (≈ 21 µM) in experiment [12]. Moreover, the “inhibition zone (IZ)” value in [3] came to 22 mm; in experiment [4] it was 24 mm; in experiment [5] it was 22 mm; in experiment [6], 23 mm; in [7] it was 25 mm; in experiment [8], 20 mm.
As to `O=c1cc(-c2ccc(O)cc2)oc2cc(O)cc(O)c12`, in [13], the Activity was less than 40%.
`C[C@@H]1O[C@@H](O[C@@H]2[C@@H](O)[C@H](OCCc3ccc(O)c(O)c3)O[C@H](CO)[C@H]2OC(=O)/C=C/c2ccc(O)c(O)c2)[C@H](O)[C@H](O)[C@H]1O[C@@H]1OC[C@](O)(CO)[C@H]1O` [SAMIOSIDE]: the MIC in experiment [1] was determined as 790 µg/mL (≈ 1040 µM); in experiment [2], 850 µg/mL (≈ 1120 µM); in experiment [9] it was 460 µg/mL (≈ 608 µM); in experiment [10] it was 480 µg/mL (≈ 634 µM); in experiment [11], 890 µg/mL (≈ 1180 µM); in [12] it was 520 µg/mL (≈ 687 µM). Moreover, the Activity in experiment [13] is greater than 70%. In experiment [13], the pIC50 was 4.62. The “inhibition zone (IZ)” value was 12 mm in experiment [3]; 16 mm in [4]; 10 mm in experiment [5]; 15 mm in experiment [6]; 11 mm in experiment [7]; 10 mm in experiment [8]. For the same molecule, the “inhibition zone (IZ)” value in [14] worked out at 8 mm; in experiment [15], 11 mm; in experiment [16], 10 mm.
Consider `COc1cc(-c2cc(=O)c3c(O)cc(O)cc3o2)ccc1O`, for which the Activity in experiment [13] is less than 40%.
Still for that read-out and setting: with `COc1ccc(-c2oc3cc(O)cc(O)c3c(=O)c2OC)cc1` the figure was less than 40%.
On to `C[C@@H]1[C@H](O)[C@@H](C)/C=C/C=C/C=C/C=C/C=C/C=C/C=C/[C@H](O[C@@H]2O[C@H](C)[C@@H](O)[C@H](N)[C@@H]2O)C[C@@H]2O[C@](O)(C[C@@H](O)C[C@@H](O)[C@H](O)CC[C@@H](O)C[C@@H](O)CC(=O)O[C@H]1C)C[C@H](O)[C@H]2C(=O)O` [AMPHOTERICIN B], for which the “inhibition zone (IZ)” value in [14] was found to be 20 mm; in experiment [15] it was 24 mm; in experiment [16], 22 mm.
Take `C[C@@H]1O[C@@H](O[C@@H]2[C@@H](O)[C@H](OCCc3ccc(O)c(O)c3)O[C@H](CO)[C@H]2OC(=O)/C=C/c2ccc(O)c(O)c2)[C@H](O)[C@H](O)[C@H]1O` [ACETOSIDE]: in [13], the Activity was greater than 70% and the pIC50 is 4.31. The molecule also showed an MIC in [9] of 400 µg/mL (≈ 640 µM).
Turning to `O=C(O)/C=C/c1ccc(O)c(O)c1` [CAFFEIC ACID], the pIC50 in experiment [13] is 4.18.
Same read-out and setting: in the case of `O=C(O)c1cc(O)c(O)c(O)c1` [GALLIC ACID] it was 4.75.
